The test system of series [1] is RAW264.7. As to the kind of experiment: Cytotoxicity against mouse RAW264.7 cells assessed as reduction in cell viability after 24 hrs by MTT assay. Type of series: functional, cell-based. Particulars: RAW264.7, 24 h. An outline of the steps: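 RAW 264.7 mouse macrophage line kept in RPMI 1640 with 10% FBS, L-glutamine and antibiotics. Treated with 1–100 μM for 24 h, then MTT at 37 °C for 4 h. Formazan taken up in DMSO and read at 540 nm. Triplicate, at least three independent experiments. IC50 is the concentration giving 50% loss of viability relative to untreated cells.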

For the next series, the system named is HeLa. As to the kind of experiment: Cytotoxicity against human HeLa cells assessed as reduction in cell viability after 24 hrs by MTT assay. Type of series: functional, cell-based. An outline of the steps:
(§1)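 Cancer cells kept in DMEM with 10% FBS, L-glutamine and antibiotics. Exposed to 1–100 μM for 24 h, then MTT at 37 °C for 4 h. Formazan dissolved in DMSO and read at 540 nm. Triplicate wells, at least three independent experiments. Viability reduction expressed against untreated cultures. IC50 is the concentration giving 50% loss of viability.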
(In general: Formazan colour is commonly taken as a measure of viable cells.)

The subject of another series is HepG2. As to the kind of experiment: Cytotoxicity against human HepG2 cells assessed as reduction in cell viability after 24 hrs by MTT assay. Type of series: functional, cell-based. Particulars: HepG2, 24 h. The gist of the method:
as §1

Another series relates to HT-29. As to the kind of experiment: Cytotoxicity against human HT-29 cells assessed as reduction in cell viability after 24 hrs by MTT assay. Type of series: functional, cell-based. Conditions: HT-29, 24 h. The gist of the method: as §1
Series [2] is described as follows: Toxicity in thioglycolate-induced mouse peritoneal macrophages assessed as reduction in cell viability after 24 hrs by MTT assay. Type of series: cell-based. Conditions: peritoneal macrophage cell. The gist of the method: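 Primary peritoneal macrophages from thioglycolate-injected mice exposed to a range of concentrations for 24 h. Viability read by MTT at 37 °C for 4 h, formazan dissolved in DMSO, absorbance at 540 nm. Three independent experiments in duplicate, means ± SD.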

Series [3] can be described thus: Toxicity in thioglycolate-induced mouse peritoneal macrophages assessed as induction of apoptosis after 24 hrs by flow cytometry. Particulars: peritoneal macrophage cell. Type of series: cell-based. An outline of the steps: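 Peritoneal macrophages collected from thioglycolate-injected mice and treated across a concentration range for 24 h. Stained with PI and analysed by flow cytometry for apoptotic percentage. Means ± SD of three independent experiments done in duplicate.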
Background: A flow cytometer gives signals particle by particle.

Series [4] concerns RAW264.7. As to the kind of experiment: Induction of apoptosis in mouse RAW264.7 cells at 1 to 25 uM after 24 hrs by flow cytometry. Type of series: functional, cell-based. An outline of the steps:
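RAW 264.7 cells exposed to 1–25 μM for 24 h. Stained with 0.005% (w/v) propidium iodide and analysed at once by flow cytometry. Apoptotic and necrotic fractions taken from a forward scatter versus PI fluorescence dot plot. Means ± SD of three independent experiments in triplicate.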

For series [5], the system named is RAW264.7. Description: Induction of apoptosis in mouse RAW264.7 cells assessed as caspase 8 activation at 5 uM after 24 hrs by fluorimetry. Type of series: functional, cell-based. An outline of the steps:
(§2)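 RAW cells treated with 5 μM for 24 h, with or without 40 μM z-VAD. Caspase activity read fluorimetrically in cytosolic extracts. Substrates: Ac-DEVD-AMC for caspase-3, Ac-IETD-AFC for caspase-8, Ac-LEHD-AFC for caspase-9. Means ± SD of three independent experiments run in triplicate.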

Series [6] relates to RAW264.7. Description: Induction of apoptosis in mouse RAW264.7 cells assessed as caspase 9 activation at 5 uM after 24 hrs by fluorimetry. Type of series: functional, cell-based. The gist of the method:
as §2

Series [7] has as its system RAW264.7. As to the kind of experiment: Induction of apoptosis in mouse RAW264.7 cells assessed as caspase 3 activation at 5 uM after 24 hrs by fluorimetry. Type of series: functional, cell-based. The gist of the method: as §2
For series [8], the system named is RAW264.7. Description: Induction of apoptosis in mouse RAW264.7 cells assessed as caspase 8 activation at 5 uM in presence of 40 uM caspase inhibitor z-VAD after 24 hrs by fluorimetric assay. Type of series: functional, cell-based. The gist of the method: as §2
In series [9] the test system is RAW264.7. As to the kind of experiment: Induction of apoptosis in mouse RAW264.7 cells assessed as caspase 9 activation at 5 uM in presence of 40 uM caspase inhibitor z-VAD after 24 hrs by fluorimetric assay. Type of series: functional, cell-based. An outline of the steps: as §2
Series [10] relates to RAW264.7. Description: Induction of apoptosis in mouse RAW264.7 cells assessed as caspase 3 activation at 5 uM in presence of 40 uM caspase inhibitor z-VAD after 24 hrs by fluorimetric assay. Type of series: functional, cell-based. The gist of the method: as §2
Series [11] concerns RAW264.7. Description: Induction of apoptosis in mouse RAW264.7 cells at 5 uM in presence of 40 uM caspase inhibitor z-VAD after 24 hrs by flow cytometry. Type of series: functional, cell-based. An outline of the steps: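 RAW 264.7 cells given 5 μM for 24 h, with or without 40 μM z-VAD. Stained with 0.005% (w/v) PI and analysed by flow cytometry. Apoptotic percentage taken from a forward scatter versus PI fluorescence dot plot. Three independent experiments in triplicate, means ± SD.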

Series [12] relates to RAW264.7. Description: Increase in p53 protein expression in mouse RAW264.7 cells at 5 uM by Western blot. Type of series: functional, cell-based. The gist of the method:
(§3)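 RAW 264.7 cells incubated with 5 μM and sampled at several time points. Cytosolic extracts run on SDS–PAGE (10–15% gels) and blotted to PVDF. Probed for p53, Bax, Bcl-2, Bcl-xl, XIAP, IAP-1 and IAP-2, then HRP secondary and chemiluminescence. β-actin served as loading control. Protein measured by Bio-Rad assay.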

Series [13] concerns RAW264.7. As to the kind of experiment: Increase in Bax protein expression in mouse RAW264.7 cells at 5 uM by Western blot. Type of series: functional, cell-based. An outline of the steps:
as §3
On the technique in general: Immunoblotting shows a protein as a band on a membrane.

For series [14], the system named is RAW264.7. As to the kind of experiment: Decrease in Bcl-2 protein expression in mouse RAW264.7 cells at 5 uM by Western blot. Type of series: functional, cell-based. The gist of the method:
as §3

For series [15], the system named is RAW264.7. Description: Decrease in Bcl-xl protein expression in mouse RAW264.7 cells at 5 uM by Western blot. Type of series: functional, cell-based. An outline of the steps:
as §3

For series [16], the system named is RAW264.7. As to the kind of experiment: Decrease in IAP protein expression in mouse RAW264.7 cells at 5 uM by Western blot. Type of series: functional, cell-based. The gist of the method:
as §3

Calls of active or inactive are those of the source. The rule behind the calls is not given here.

The term IC50 denotes the concentration that gives 50% inhibition. For `C=C1[C@H]2CC3=C([C@H](C2)[C@@H]1O)[C@]1(C)CCC[C@@](C)(C(=O)OC)[C@H]1CC3`, the IC50 with RAW264.7 [1] was 5 µM; with HeLa it was > 100 µM; in the series with HepG2 it was > 100 µM; in the series on HT-29, > 100 µM. In addition, the Activity entry in series [2] and in [3] was “Non-toxic” throughout. Further, the result in the series with RAW264.7 [4], in the series with RAW264.7 [5], with RAW264.7 [6], in the series on RAW264.7 [7], in the series with RAW264.7 [12] and in the series with RAW264.7 [13] was Active. The result with RAW264.7 [14], in the series on RAW264.7 [15] and in the series on RAW264.7 [16] was Active. Besides, the result with RAW264.7 [8], in the series with RAW264.7 [9], with RAW264.7 [10] and in the series with RAW264.7 [11] was inactive.

On to `COC(=O)[C@]1(C)CCC[C@@]2(C)[C@@H]3CC[C@@H]4C[C@]3(C=C4C)CC[C@@H]21`, for which the IC50 with RAW264.7 [1] stood at 100 µM.

In the case of `C=C1[C@@H]2CC[C@H]3[C@]4(C)CCC[C@@](C)(C(=O)OC)[C@H]4CC[C@]3(C2)[C@H]1OC(C)=O`, the IC50 in the series on RAW264.7 [1] came out at 25 µM.

In the case of `C=C1C[C@@]23CC[C@@H]4[C@](C)(C(=O)O)CCC[C@@]4(C)C2=CC[C@@H]1C3` [GRANDIFLORENIC ACID], the IC50 with RAW264.7 [1] came to 15 µM.

As to `C=C1[C@@H]2CC[C@H]3[C@]4(C)CCC[C@@](C)(C(=O)O)[C@H]4CC[C@]3(C2)[C@H]1O`, in the series with RAW264.7 [1], the IC50 is > 100 µM.

As for `COC(=O)[C@]1(C)CCC[C@@]2(C)C3=CC[C@@H]4C[C@]3(C=C4C=O)CC[C@H]12`, the IC50 amounted to 5 µM in the series on RAW264.7 [1], 10 µM in the series on HeLa, 25 µM with HepG2 and 40 µM with HT-29. Further, the Activity result in series [2] and in [3] was “Toxic” each time. Besides, the result with RAW264.7 [4], with RAW264.7 [6], in the series with RAW264.7 [7], in the series on RAW264.7 [12], with RAW264.7 [13] and in the series with RAW264.7 [14] was Active. Also, the outcome in the series on RAW264.7 [15] and in the series with RAW264.7 [16] was Active. Further, the result in the series on RAW264.7 [8], in the series on RAW264.7 [9], with RAW264.7 [10] and in the series with RAW264.7 [11] was inactive.

With `COC(=O)[C@]1(C)CCCC2(C)[C@@H]3CC[C@@H]4C[C@@]3(CC[C@@H]21)C[C@@]41CO1` (stereo partly specified), the IC50 in the series on RAW264.7 [1] is > 100 µM.

As for `C=C1C[C@@]23CC[C@H]4[C@@](C)(CCC[C@@]4(C)C(=O)OCc4ccccc4)[C@@H]2CC[C@@H]1C3` [KAURENOIC ACID BENZYL ESTER], the IC50 in the series with RAW264.7 [1] worked out at 25 µM.

Regarding `COC(=O)[C@]1(C)CCC[C@@]2(C)[C@@H]3CC[C@@H]4C[C@@]3(CC[C@@H]21)C[C@@]4(C)Cl`, the IC50 in the series with RAW264.7 [1] was > 100 µM.

Take `COC(=O)[C@]1(C)CCC[C@@]2(C)[C@@H]3CC[C@@H]4C[C@@]3(CC[C@@H]21)C[C@@]4(C)O`: in the series on RAW264.7 [1], the IC50 came out at 25 µM.

`COC(=O)[C@]1(C)CCC[C@@]2(C)[C@@H]3CC[C@@H]4C[C@]3(C=C4C=O)CC[C@@H]21`: the IC50 in the series on RAW264.7 [1] came out at 25 µM.

On to `C=C1C[C@@]23CC[C@@H]4[C@](C)(CO)CCC[C@@]4(C)[C@@H]2CC[C@@H]1C3`, for which, in the series with RAW264.7 [1], the IC50 was > 100 µM.

With `COC(=O)[C@]1(C)CCC[C@@]2(C)[C@@H]3CC[C@@H]4C[C@@]3(CC[C@@H]21)C[C@H]4C=O`, the IC50 in the series on RAW264.7 [1] was > 100 µM.

For the compound `C=C1[C@@H]2CC=C3[C@@](CC[C@@H]4[C@](C)(C(=O)OC)CCC[C@@]34C)(C2)[C@H]1O`, the IC50 with RAW264.7 [1] is > 100 µM.

`COC(=O)[C@]1(C)CCC[C@@]2(C)C3=CC[C@@H]4C[C@@]3(CC[C@H]12)C[C@]4(O)CO`: the IC50 with RAW264.7 [1] amounted to 25 µM.

As to `C=C1C[C@@]23CC[C@@H]4[C@](C)(C(=O)OCc5ccccc5)CCC[C@@]4(C)C2=CC[C@@H]1C3` [GRANDIFLORENIC ACID BENZYL ESTER], the IC50 with RAW264.7 [1] worked out at 65 µM.

Source of the values: ChEMBL document CHEMBL1156919, “Synthesis and induction of apoptosis signaling pathway of ent-kaurane derivatives” (Bioorg Med Chem, 2010).
